The record followed here is ChEMBL document CHEMBL1131263, “Substituted tetrahydropyrrolo[2,1-b]oxazol-5(6H)-ones and tetrahydropyrrolo[2,1-b]thiazol-5(6H)-ones as hypoglycemic agents” (1998).

Assay [1] can be described thus: lowest concentration at which glucose utilized was greater than or equal to 140% of control value tested in a glucose utilization L6 myocyte in vitro assay. In kind it is functional, Rattus norvegicus. A digest of the protocol: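 Differentiated rat L6 myotubes (day 11 or 13 after plating) exposed 20 h to compound in serum-free DMEM with 15 mM glucose and 1% final DMSO. Tested in quadruplicate at 3, 10, 30, 100, 300 µM. Glucose left in the medium read by glucose oxidase. Value is the lowest concentration giving at least 40% more utilization than control.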

The subject of assay [2] is Mus musculus. Kind of assay: In vivo lowering of blood glucose levels in diabetic obese ob/ob mice, measuring postprandial blood glucose level on day 3 after 2 hours at 300 uM/kg oral dose. The assay is classed as functional. A digest of the protocol: (§1)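 Adult male C57BL ob/ob mice, fed, grouped (6/group) and matched for blood glucose on day 0; mice under 150 mg/dL excluded. Oral dosing in the morning on days 1-3, vehicle 0.5% CMC with 0.2% Tween-80. Significance versus vehicle.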

Assay [3] relates to Mus musculus. Kind of assay: In vivo lowering of blood glucose levels in diabetic obese ob/ob mice by measuring postprandial blood glucose level on day 3 after 4 hours at 300 uM/kg oral dose. The assay is classed as functional. A digest of the protocol:
as §1

In assay [4] the test system is Mus musculus. Description: In vivo lowering of blood glucose levels in diabetic obese ob/ob mice by measuring postprandial blood glucose level on day 3 after 8 hours at 300 uM/kg oral dose. The assay is classed as functional. A digest of the protocol: as §1
Assay [5] relates to Mus musculus. Description: In vivo lowering of blood glucose levels in diabetic obese ob/ob mice, measuring postprandial blood glucose level on day1 after 2 hours at 300 uM/kg oral dose. The assay is classed as functional. A digest of the protocol:
as §1

Assay [6] has as its system Mus musculus. Kind of assay: In vivo lowering of blood glucose levels in diabetic obese ob/ob mice by measuring postprandial blood glucose level on day1 after 4 hours at 300 uM/kg oral dose. The assay is classed as functional. A digest of the protocol:
as §1

Some results are limits rather than exact numbers.

`O=C1CC[C@]2(c3ccc(Cl)cc3)OCCN12`: the “Lowest effective concentration for glucose utilization ≥140% of control” value in assay [1] was more than 1000 µM. Moreover, the Efficacy in the assay on Mus musculus [2] amounted to 23%; with Mus musculus [3], 28%; in the assay on Mus musculus [4] it was 11%; with Mus musculus [5], 21%; with Mus musculus [6], 7%.

For `COC(=O)N1C[C@H](COc2ccc(Cl)cc2)O[C@@H]1c1ccc(Cl)c(Cl)c1`, the “Lowest effective concentration for glucose utilization ≥140% of control” value in assay [1] stood at 30 µM. Moreover, the Efficacy is 25% with Mus musculus [2]; 19% in the assay with Mus musculus [3]; -9% in the assay on Mus musculus [4]; 13% in the assay on Mus musculus [5]; 40% with Mus musculus [6].

Consider `CS(=O)(=O)N1C[C@@H](COc2ccc(Cl)cc2)O[C@@H]1c1ccc(Cl)cc1`, for which the “Lowest effective concentration for glucose utilization ≥140% of control” value in assay [1] is 30 µM. For the same compound, the Efficacy is reported as 11% in the assay with Mus musculus [2]; 55% in the assay on Mus musculus [3]; 22% in the assay with Mus musculus [4]; -10% in the assay on Mus musculus [5]; 18% with Mus musculus [6].

In the case of `COc1ccc([C@]23CCC(=O)N2C[C@@H](COc2ccc(Cl)cc2)O3)cc1`, the “Lowest effective concentration for glucose utilization ≥140% of control” value in assay [1] stood at 30 µM. For the same compound, the Efficacy in the assay with Mus musculus [2] was -5%; with Mus musculus [3] it was -27%; in the assay with Mus musculus [4], 12%; in the assay on Mus musculus [5], -12%; with Mus musculus [6], 3%.

With `O=C1CC[C@]2(c3ccc4ccccc4c3)O[C@H](COc3ccc(Cl)cc3)CN12`, the “Lowest effective concentration for glucose utilization ≥140% of control” value in assay [1] stood at 30 µM. The Efficacy came out at 49% with Mus musculus [2]; 62% in the assay with Mus musculus [3]; 39% in the assay with Mus musculus [4]; 21% in the assay with Mus musculus [5]; 37% in the assay on Mus musculus [6].

On to `CC(=O)N1C[C@H](COc2ccc(Cl)cc2)O[C@@H]1c1ccc(Cl)cc1`, for which, in assay [1], the “Lowest effective concentration for glucose utilization ≥140% of control” value is 100 µM. Also, the Efficacy turned out to be 42% in the assay with Mus musculus [2]; 54% in the assay on Mus musculus [3]; 54% in the assay with Mus musculus [4]; 10% in the assay on Mus musculus [5]; 0% with Mus musculus [6].

On to `OCc1cc(-c2ccc(Cl)cc2)no1`, for which the “Lowest effective concentration for glucose utilization ≥140% of control” value in assay [1] turned out to be 100 µM. The Efficacy is listed as 61% with Mus musculus [2]; 53% in the assay with Mus musculus [3]; 34% in the assay on Mus musculus [4]; -3% in the assay with Mus musculus [5]; -1% with Mus musculus [6].

Turning to `O=C1CCC[C@]2(c3ccc(Oc4ccccc4)cc3)OCCN12`, the “Lowest effective concentration for glucose utilization ≥140% of control” value in assay [1] is 30 µM. Further, the Efficacy in the assay on Mus musculus [2] amounted to 45%; in the assay with Mus musculus [3], 50%; with Mus musculus [4] it was 3%; in the assay on Mus musculus [5] it was 25%; with Mus musculus [6] it was 29%.

Consider `OCc1cc(-c2ccc(Oc3ccccc3)cc2)no1`, for which, in assay [1], the “Lowest effective concentration for glucose utilization ≥140% of control” value came out at 30 µM. Moreover, the Efficacy with Mus musculus [2] worked out at 56%; in the assay on Mus musculus [3], 14%; with Mus musculus [4], 24%; in the assay on Mus musculus [5] it was 14%; with Mus musculus [6], 15%.

With `O=C1CC[C@]2(c3ccccc3)O[C@H](COc3ccc(Cl)cc3)CN12`, the “Lowest effective concentration for glucose utilization ≥140% of control” value in assay [1] was 100 µM. Besides, the Efficacy in the assay on Mus musculus [2] is 18%; in the assay with Mus musculus [3], -16%; in the assay with Mus musculus [4], -28%; in the assay on Mus musculus [5], 3%; in the assay with Mus musculus [6], 45%.

`O=C1CC[C@]2(c3ccc(-c4ccccc4)cc3)O[C@H](COc3ccc(Cl)cc3)CN12`: in assay [1], the “Lowest effective concentration for glucose utilization ≥140% of control” value was 10 µM. Further, the Efficacy is recorded as 20% in the assay with Mus musculus [2]; 35% in the assay on Mus musculus [3]; 7% in the assay with Mus musculus [4]; 16% in the assay with Mus musculus [5]; 17% in the assay on Mus musculus [6].

For the compound `O=C1CC[C@]2(c3ccc4ccccc4c3)O[C@@H](COc3ccc(Cl)cc3)CN12`, the “Lowest effective concentration for glucose utilization ≥140% of control” value in assay [1] is more than 300 µM. Further, the Efficacy is recorded as 13% in the assay with Mus musculus [2]; 7% with Mus musculus [3]; 8% in the assay with Mus musculus [4]; -6% in the assay with Mus musculus [5]; -11% in the assay with Mus musculus [6].

Regarding `COc1ccc(OC[C@@H]2CN3C(=O)CC[C@]3(c3ccc(Cl)cc3)O2)cc1`, the “Lowest effective concentration for glucose utilization ≥140% of control” value in assay [1] stood at 100 µM. Moreover, the Efficacy in the assay on Mus musculus [2] was -19%; with Mus musculus [3], -8%; in the assay with Mus musculus [4], -28%; in the assay with Mus musculus [5], -17%; in the assay with Mus musculus [6], -20%.

Regarding `O=C1CC[C@]2(c3ccc(Oc4ccccc4)cc3)O[C@H](COc3ccc(Cl)cc3)CN12`, in assay [1], the “Lowest effective concentration for glucose utilization ≥140% of control” value was 10 µM. The Efficacy is reported as 2% in the assay on Mus musculus [2]; -25% in the assay with Mus musculus [3]; -3% in the assay on Mus musculus [4]; -29% in the assay with Mus musculus [5]; -6% in the assay on Mus musculus [6].

For `O=C1CC[C@]2(c3ccc4oc5ccccc5c4c3)O[C@H](COc3ccc(Cl)cc3)CN12`, in assay [1], the “Lowest effective concentration for glucose utilization ≥140% of control” value came out at 30 µM. Further, the Efficacy was 8% in the assay with Mus musculus [2]; 16% in the assay on Mus musculus [3]; 7% in the assay with Mus musculus [4]; -25% in the assay with Mus musculus [5]; -43% with Mus musculus [6].

Consider `O=C1CC[C@]2(c3cccnc3)O[C@H](COc3ccc(Cl)cc3)CN12`, for which the “Lowest effective concentration for glucose utilization ≥140% of control” value in assay [1] was determined as 300 µM. Also, the Efficacy is 1% with Mus musculus [2]; 22% with Mus musculus [3]; 35% with Mus musculus [4]; 22% in the assay with Mus musculus [5]; 20% in the assay on Mus musculus [6].

Regarding `O=C1CC[C@]2(c3ccc(Oc4ccccc4)cc3)OCCN12`, the “Lowest effective concentration for glucose utilization ≥140% of control” value in assay [1] was 300 µM. The Efficacy is listed as -3% with Mus musculus [2]; -1% in the assay with Mus musculus [3]; -4% in the assay with Mus musculus [4]; -8% with Mus musculus [5]; 11% in the assay with Mus musculus [6].

Regarding `CS(=O)(=O)N1C[C@H](COc2ccc(Cl)cc2)O[C@@H]1c1ccc(Cl)cc1`, the “Lowest effective concentration for glucose utilization ≥140% of control” value in assay [1] was determined as 100 µM. In addition, the Efficacy in the assay with Mus musculus [2] is listed as 35%; with Mus musculus [3] it was 59%; in the assay on Mus musculus [4] it was 29%; in the assay with Mus musculus [5], -12%; in the assay with Mus musculus [6], -4%.

In the case of `O=C1CC[C@]2(c3ccc(F)cc3)O[C@H](COc3ccc(Cl)cc3)CN12`, the “Lowest effective concentration for glucose utilization ≥140% of control” value in assay [1] is 30 µM. Further, the Efficacy in the assay with Mus musculus [2] is 67%; in the assay on Mus musculus [3], 60%; in the assay on Mus musculus [4] it was 38%; with Mus musculus [5], -2%; in the assay on Mus musculus [6], 19%.

In the case of `O=C1CC[C@]2(c3ccc(Cl)cc3)SCCN12`, the “Lowest effective concentration for glucose utilization ≥140% of control” value in assay [1] was 300 µM. Besides, the Efficacy in the assay on Mus musculus [2] is recorded as 57%; in the assay on Mus musculus [3], 64%; with Mus musculus [4], 68%; in the assay with Mus musculus [5] it was 16%; with Mus musculus [6], 2%.

`CC(=O)N1C[C@@H](COc2ccc(Cl)cc2)O[C@@H]1c1ccc(Cl)c(Cl)c1`: the “Lowest effective concentration for glucose utilization ≥140% of control” value in assay [1] amounted to 30 µM. For the same compound, the Efficacy in the assay with Mus musculus [2] is reported as 69%; in the assay with Mus musculus [3] it was 70%; in the assay with Mus musculus [4], 61%; in the assay on Mus musculus [5], 8%; with Mus musculus [6], 26%.

Consider `O=C1CC[C@]2(c3ccc4c(c3)CCc3ccccc3-4)O[C@H](COc3ccc(Cl)cc3)CN12`, for which the “Lowest effective concentration for glucose utilization ≥140% of control” value in assay [1] came out at 30 µM. Also, the Efficacy worked out at 51% with Mus musculus [2]; 56% with Mus musculus [3]; 45% in the assay with Mus musculus [4]; 31% with Mus musculus [5]; 38% with Mus musculus [6].

Turning to `CC(C)(C)OC[C@@H]1CN2C(=O)CC[C@]2(c2ccc(Cl)cc2)O1`, the “Lowest effective concentration for glucose utilization ≥140% of control” value in assay [1] is 300 µM.

For `O=C1CC[C@]2(c3ccc(Cl)cc3)S[C@@H](COc3ccc(Cl)cc3)CN12`, in assay [1], the “Lowest effective concentration for glucose utilization ≥140% of control” value worked out at 10 µM. Besides, the Efficacy with Mus musculus [2] amounted to 44%; in the assay on Mus musculus [3], 48%; with Mus musculus [4] it was 35%; in the assay with Mus musculus [5], 9%; with Mus musculus [6] it was 3%.

Turning to `OCc1cc(-c2ccc(Cl)cc2Cl)no1`, the “Lowest effective concentration for glucose utilization ≥140% of control” value in assay [1] turned out to be 300 µM.

In the case of `O=C1CC[C@]2(c3ccc(Cl)cc3)O[C@H](CCc3ccccc3)CN12`, the “Lowest effective concentration for glucose utilization ≥140% of control” value in assay [1] is more than 300 µM.

As to `CC(C)(C)[C@]12CCC(=O)N1C[C@H](COc1ccc(Cl)cc1)O2`, the “Lowest effective concentration for glucose utilization ≥140% of control” value in assay [1] is more than 300 µM.

Regarding `O=C1CCC[C@]2(c3ccccc3)O[C@@H](COc3ccc(Cl)cc3)CN12`, the “Lowest effective concentration for glucose utilization ≥140% of control” value in assay [1] is more than 300 µM.

Turning to `O=C1CC[C@]2(c3ccc(Cl)cc3)O[C@@H](CCc3ccccc3)CN12`, the “Lowest effective concentration for glucose utilization ≥140% of control” value in assay [1] is more than 300 µM.

For `O=C1CC[C@]2(c3ccc(Cl)cc3)O[C@H](CNc3ccc(Cl)cc3)CN12`, the “Lowest effective concentration for glucose utilization ≥140% of control” value in assay [1] was more than 300 µM.

As for `CC1(C)C[C@]2(c3ccc(Oc4ccccc4)cc3)OCCN2C1=O`, the “Lowest effective concentration for glucose utilization ≥140% of control” value in assay [1] came out at 10 µM.
